Test results: ChEMBL document CHEMBL1152660, “Structural analogues of diosgenyl saponins: synthesis and anticancer activity” (Bioorg Med Chem, 2009)
Activity calls are given as the source filed them. The calls are words filed in the database; no cut-off is given here.

How the values were obtained:
MCF7 (human) = assay: Cytotoxicity against human MCF7 cells after 72 hrs by MTT assay; details: MCF7, 72 h
HeLa (human) = assay: Cytotoxicity against human HeLa cells after 72 hrs by MTT assay
HeLa = assay: Cytotoxicity against human HeLa cells at 50 uM after 72 hrs by MTT assay; assay type: functional, cell-based
Procedure, shortened: (§1)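 The MTT proliferation assay used MCF-7 or HeLa cells at 2000 per well in DMEM with 10% FBS at 37 °C and 5% CO2, with a 3-day exposure to DMSO-dissolved analogues diluted in medium. Compounds were tested up to the top concentration. A490 at that concentration is reported as percent of the absorbance of untreated cells.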

MCF7 = assay: Cytotoxicity against human MCF7 cells at 50 uM after 72 hrs by MTT assay; assay type: functional
Procedure, shortened: as §1

SMILES	IC50 (MCF7 (human)) [µM]	IC50 (HeLa (human)) [µM]	Activity (HeLa)	Activity (MCF7) [%]
C[C@@H]1CC[C@@]2(OC1)O[C@H]1C[C@H]3[C@@H]4CC=C5C[C@@H](O[C@@H]6O[C@H](CO)[C@@H](O[C@@H]7O[C@@H](C)[C@H](O)[C@@H](O)[C@H]7O)[C@H](O)[C@H]6NC(=O)c6cccc([N+](=O)[O-])c6)CC[C@]5(C)[C@H]4CC[C@]3(C)[C@H]1[C@@H]2C	22.8	39.4		
C[C@@H]1CC[C@@]2(OC1)O[C@H]1C[C@H]3[C@@H]4CC=C5C[C@@H](O[C@@H]6O[C@H](CO)[C@@H](O[C@@H]7O[C@@H](C)[C@H](O)[C@@H](O)[C@H]7O)[C@H](O)[C@H]6NC(=O)CCCCC6CCSS6)CC[C@]5(C)[C@H]4CC[C@]3(C)[C@H]1[C@@H]2C (mixture of isomers)	18.8	39.9		
C[C@@H]1CC[C@@]2(OC1)O[C@H]1C[C@H]3[C@@H]4CC=C5C[C@@H](O[C@@H]6O[C@H](CO)[C@@H](O)[C@H](O)[C@H]6NC(=O)CCCCC6CCSS6)CC[C@]5(C)[C@H]4CC[C@]3(C)[C@H]1[C@@H]2C (stereo partly drawn) [ALPHA LIPOYL]	6.9	7.3		
C[C@@H]1CC[C@@]2(OC1)O[C@H]1C[C@H]3[C@@H]4CC=C5C[C@@H](O[C@@H]6O[C@H](CO)[C@@H](O)[C@H](O)[C@H]6NC(=O)c6cccc([N+](=O)[O-])c6)CC[C@]5(C)[C@H]4CC[C@]3(C)[C@H]1[C@@H]2C	13.6	16.1		
COc1cccc2c1C(=O)c1c(O)c3c(c(O)c1C2=O)C[C@@](O)(C(=O)CO)C[C@@H]3O[C@H]1C[C@H](N)[C@H](O)[C@H](C)O1 [DOXORUBICIN]	0.73	1.03		
C[C@@H]1CC[C@@]2(OC1)O[C@H]1C[C@H]3[C@@H]4CC=C5C[C@@H](O[C@@H]6O[C@H](CO)[C@@H](O[C@@H]7O[C@@H](C)[C@H](O)[C@@H](O)[C@H]7O)[C@H](O)[C@H]6NC(=O)c6ccccc6)CC[C@]5(C)[C@H]4CC[C@]3(C)[C@H]1[C@@H]2C	> 50		inactive	68
C[C@@H]1CC[C@@]2(OC1)O[C@H]1C[C@H]3[C@@H]4CC=C5C[C@@H](O[C@@H]6O[C@H](CO)[C@@H](O)[C@H](O)[C@H]6NC(=O)c6cc([N+](=O)[O-])cc([N+](=O)[O-])c6)CC[C@]5(C)[C@H]4CC[C@]3(C)[C@H]1[C@@H]2C	18.7	21		
C[C@@H]1CC[C@@]2(OC1)O[C@H]1C[C@H]3[C@@H]4CC=C5C[C@@H](O[C@@H]6O[C@H](CO)[C@@H](O)[C@H](O)[C@H]6NC(=O)c6ccccc6)CC[C@]5(C)[C@H]4CC[C@]3(C)[C@H]1[C@@H]2C	19.4	18		
C[C@@H]1CC[C@@]2(OC1)O[C@H]1C[C@H]3[C@@H]4CC=C5C[C@@H](O[C@@H]6O[C@H](CO)[C@@H](O[C@@H]7O[C@@H](C)[C@H](O)[C@@H](O)[C@H]7O)[C@H](O)[C@H]6NC(=O)c6cc([N+](=O)[O-])cc([N+](=O)[O-])c6)CC[C@]5(C)[C@H]4CC[C@]3(C)[C@H]1[C@@H]2C	39.5		inactive	
